The target of data set [1] is ATP-dependent translocase ABCB1 (Homo sapiens, UniProt P08183). Description: Inhibition of human ABCB1 expressed in mouse T-lymphoma cells assessed as rhodamine-123 accumulation by measuring fluorescence activity ratio at 1 uM by flow cytometry relative to control. Type of data set: cell-based. Background: In flow cytometry, cells or beads pass a laser one at a time.

In data set [2] the test system is Mycobacterium tuberculosis. Description: Antitubercular activity against Mycobacterium tuberculosis H37Rv expressing GFP assessed as growth inhibition at 1 ug/ml measured after 7 days by fluorescence analysis relative to control. Type of data set: functional. As to conditions: 168 h, read-out: GI. The method in brief:
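GFP-expressing H37Rv cultured in 7H9 with 10% OADC, 0.05% Tween 80 and 0.2% glycerol, sealed under an air-permeable membrane. Growth was read as fluorescence (excitation 485 nm, emission 528 nm) after seven days, in triplicate. Fluorescence tracks bacterial growth.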

The target in data set [3] is T1, Multidrug efflux ATP-binding/permease protein Rv0194 (Mycobacterium tuberculosis (strain ATCC 25618 / H37Rv)) (UniProt O53645).
T1 sequence (whole entry): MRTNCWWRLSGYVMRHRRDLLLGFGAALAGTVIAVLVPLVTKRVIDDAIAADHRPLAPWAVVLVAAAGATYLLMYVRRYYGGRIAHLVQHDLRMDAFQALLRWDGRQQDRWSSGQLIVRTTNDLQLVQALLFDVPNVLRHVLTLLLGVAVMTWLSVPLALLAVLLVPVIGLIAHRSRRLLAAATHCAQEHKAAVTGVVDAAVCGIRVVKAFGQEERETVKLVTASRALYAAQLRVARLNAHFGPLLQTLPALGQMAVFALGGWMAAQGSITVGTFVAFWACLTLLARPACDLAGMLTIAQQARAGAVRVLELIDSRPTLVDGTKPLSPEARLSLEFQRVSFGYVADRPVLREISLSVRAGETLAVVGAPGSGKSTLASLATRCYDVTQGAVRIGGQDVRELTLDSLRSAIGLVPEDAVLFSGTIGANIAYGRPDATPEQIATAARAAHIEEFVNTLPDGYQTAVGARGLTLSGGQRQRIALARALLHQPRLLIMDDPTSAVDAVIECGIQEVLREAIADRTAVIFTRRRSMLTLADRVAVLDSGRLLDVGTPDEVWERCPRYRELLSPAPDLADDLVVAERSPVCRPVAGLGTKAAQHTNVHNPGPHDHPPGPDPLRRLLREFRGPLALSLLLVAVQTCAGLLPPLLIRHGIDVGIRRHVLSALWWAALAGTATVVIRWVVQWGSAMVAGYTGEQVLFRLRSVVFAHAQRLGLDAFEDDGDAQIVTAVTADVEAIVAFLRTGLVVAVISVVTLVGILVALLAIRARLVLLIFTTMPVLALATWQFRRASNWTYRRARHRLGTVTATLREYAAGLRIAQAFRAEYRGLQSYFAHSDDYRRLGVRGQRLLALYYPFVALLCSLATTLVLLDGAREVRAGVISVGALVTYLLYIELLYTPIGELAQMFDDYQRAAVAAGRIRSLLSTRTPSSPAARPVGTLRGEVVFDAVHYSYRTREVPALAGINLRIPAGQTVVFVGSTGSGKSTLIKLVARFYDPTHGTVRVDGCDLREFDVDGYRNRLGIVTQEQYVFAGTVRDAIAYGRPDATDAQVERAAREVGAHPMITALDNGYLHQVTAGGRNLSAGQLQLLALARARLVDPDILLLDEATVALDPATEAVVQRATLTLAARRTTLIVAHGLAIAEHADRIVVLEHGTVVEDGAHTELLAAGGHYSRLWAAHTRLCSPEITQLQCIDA
Description: Inhibition of GFP-fused Mycobacterium tuberculosis H37Rv Rv0194 assessed as potentiation of clofazimine-mediated antitubercular activity by measuring clofazimine growth inhibition at 0.3 ug/ml (reference value: 39%). The method in brief:
(§1)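 The antitubercular drug at set concentrations was tested alone and combined with the test compound held at 0.3 µg/mL. The GFP-expressing H37Rv growth assay was used: 7H9 with 10% OADC, 0.05% Tween 80 and 0.2% glycerol, seven days of culture, fluorescence at 485/528 nm, triplicates.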

Data set [4] deals with T1, Multidrug efflux ATP-binding/permease protein Rv0194 (Mycobacterium tuberculosis (strain ATCC 25618 / H37Rv)). Description: Inhibition of GFP-fused Mycobacterium tuberculosis H37Rv Rv0194 assessed as potentiation of ciprofloxacin-mediated antitubercular activity by measuring ciprofloxacin growth inhibition at 0.3 ug/ml (reference value: 19%). The method in brief: as §1

Data set [5] has the same target. Description: Inhibition of GFP-fused Mycobacterium tuberculosis H37Rv Rv0194 assessed as potentiation of ciprofloxacin-mediated antitubercular activity by measuring fold increase in ciprofloxacin growth inhibition at 0.3 ug/ml.

Each structure is given as a SMILES string.

Chain of ATP-dependent translocase ABCB1 (P08183 whole entry): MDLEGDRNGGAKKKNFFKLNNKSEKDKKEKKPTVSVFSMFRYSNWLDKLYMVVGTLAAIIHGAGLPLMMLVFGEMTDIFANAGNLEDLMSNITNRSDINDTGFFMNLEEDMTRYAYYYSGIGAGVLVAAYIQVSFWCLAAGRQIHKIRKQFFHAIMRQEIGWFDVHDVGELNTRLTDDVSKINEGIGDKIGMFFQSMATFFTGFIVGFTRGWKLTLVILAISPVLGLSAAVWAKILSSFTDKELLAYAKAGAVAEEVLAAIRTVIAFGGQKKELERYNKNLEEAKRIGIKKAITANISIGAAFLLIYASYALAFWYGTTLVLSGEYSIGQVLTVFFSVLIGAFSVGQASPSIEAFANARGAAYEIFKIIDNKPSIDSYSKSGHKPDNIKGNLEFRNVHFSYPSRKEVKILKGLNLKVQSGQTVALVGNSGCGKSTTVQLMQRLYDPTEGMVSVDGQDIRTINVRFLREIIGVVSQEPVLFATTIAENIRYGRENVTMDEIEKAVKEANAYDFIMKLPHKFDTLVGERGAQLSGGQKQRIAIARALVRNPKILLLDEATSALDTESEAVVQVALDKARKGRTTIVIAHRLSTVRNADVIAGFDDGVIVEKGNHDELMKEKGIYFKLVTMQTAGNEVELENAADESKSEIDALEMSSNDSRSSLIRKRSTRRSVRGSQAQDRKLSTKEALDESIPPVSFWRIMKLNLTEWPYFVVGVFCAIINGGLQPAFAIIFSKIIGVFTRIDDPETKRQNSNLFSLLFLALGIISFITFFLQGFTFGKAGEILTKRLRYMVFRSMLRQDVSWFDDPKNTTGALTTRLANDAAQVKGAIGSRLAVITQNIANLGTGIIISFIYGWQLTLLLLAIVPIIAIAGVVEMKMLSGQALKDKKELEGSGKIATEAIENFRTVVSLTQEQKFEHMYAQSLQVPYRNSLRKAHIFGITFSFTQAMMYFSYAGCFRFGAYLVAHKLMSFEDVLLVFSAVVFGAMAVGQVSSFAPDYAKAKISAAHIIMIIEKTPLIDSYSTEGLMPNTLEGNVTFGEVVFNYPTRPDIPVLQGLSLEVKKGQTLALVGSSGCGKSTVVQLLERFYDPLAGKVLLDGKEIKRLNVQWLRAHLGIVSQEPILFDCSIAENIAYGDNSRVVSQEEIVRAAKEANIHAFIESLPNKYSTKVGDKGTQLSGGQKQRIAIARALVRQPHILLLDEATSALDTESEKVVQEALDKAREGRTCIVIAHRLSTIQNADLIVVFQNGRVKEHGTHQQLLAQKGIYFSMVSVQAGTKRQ

In the case of `CCOC(=O)C1=CN(c2ccccc2)C=C(C(=O)OCC)C1c1ccccc1`, the Ratio in data set [1] turned out to be 4.3. For the same molecule, the inhibition of growth at 1 µg/mL in data set [2] turned out to be 57%.
The like results for `CCOC(=O)C1=CN(c2ccc(OC)cc2)C=C(C(=O)OCC)C1c1ccccc1` were, in that order, 3.9 and 60%.
Turning to `CCOC(=O)C1=CN(c2ccccc2)C=C(C(=O)OCC)C1c1ccc(OC)c(OC)c1`, the Ratio in data set [1] is reported as 7.3. Further, the inhibition of growth at 1 µg/mL in data set [2] is 30%. For the same molecule, the growth inhibition (GI) in data set [3] stood at 60%; in data set [4], 46%. Also, the fold change (FC) in data set [5] is 2.5.
For `CCOC(=O)C1=CN(c2ccccc2)C=C(C(=O)OCC)C1c1cccc(OC)c1`, the Ratio in data set [1] is given as 1.1. Moreover, the inhibition of growth at 1 µg/mL in data set [2] amounted to 61%.
The corresponding values for `CCOC(=O)C1=CN(c2ccc(OC)cc2)C=C(C(=O)OCC)C1c1cccc(OC)c1` are 3.4 and 41%.
The corresponding values for `CCOC(=O)C1=CN(c2ccc(OC)cc2)C=C(C(=O)OCC)C1c1ccc(OC)cc1` are 1.2 and 35%.
As to `NNC(=O)c1ccncc1` [ISONIAZID], the inhibition of growth at 1 µg/mL in data set [2] was determined as 97%.
On to `CCOC(=O)C1=CN(c2ccc(OC)cc2)C=C(C(=O)OCC)C1c1ccc(OC)c(OC)c1`, for which, in data set [1], the Ratio is listed as 5.2. For the same molecule, the inhibition of growth at 1 µg/mL in data set [2] was 60%.
Take `CCOC(=O)C1=CN(c2ccccc2)C=C(C(=O)OCC)C1c1ccc(OC)cc1`: the inhibition of growth at 1 µg/mL in data set [2] was found to be 25%.

For the origin of these results see ChEMBL document CHEMBL3868629, “Discovery of novel N-phenyl 1,4-dihydropyridines with a dual mode of antimycobacterial activity” (Bioorg Med Chem Lett, 2016).
